Results: publication PMC10619633 (Chemical Science, 2023)

How the values were obtained:
[1] = Spectroscopic properties and 1O2 quantum yield in MeCN; format: physicochemical; settings: for Φ Δ (1O2 quantum yield): irradiation at 450 nm, [Ru(bpy)3]Cl2 as reference
[2] = system: RPE-1 cells; assay: Dark cytotoxicity, resazurin assay, non-cancerous RPE-1; format: cell-based; settings: read-out: Cytotoxicity IC50 Dark, RPE-1, normoxia (20%)
[3] = system: A549 cells; assay: Cellular uptake by ICP-MS; format: cell-based, Human; settings: A549, 5 μM, 4 h
How it was run: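 Test Os(II) complexes were added at 5 μM to A549 cells for 4 h under normoxic or hypoxic conditions. Uptake was quantified by ICP-MS from the cellular Ru/Os concentration. Experiments were done in triplicate.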

[4] = system: A549 cells; assay: Cellular uptake inhibition by acetazolamide pre-incubation, ICP-MS; format: cell-based, Human; settings: A549, complex 5 μM 4 h, acetazolamide 50 μM 2 h pre-incubation
[5] = Octanol/PBS partition coefficient; format: physicochemical; settings: room temperature, PF6- salts
How it was run: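 Partitioning measured between octanol and PBS; PBS replaced water to limit pH effects on log P. Complexes were tested as PF6− salts, whereas the biological assays used chloride salts.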

[6] = Solubility in water; format: physicochemical
[7] = system: A549 cells; assay: Cellular fraction; format: cell-based, Human; settings: A549, 24 h co-incubation, nuclei/cytoplasm isolated, ICP-MS
How it was run: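 Test complexes were incubated with A549 cells for 24 h. Nuclei and cytoplasm were then isolated, and each fraction was analysed by ICP-MS for Ru or Os content to give the distribution between compartments. Experiments were done in triplicate.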

## [Cl][Ru][Cl].c1ccc(-c2ccccn2)nc1.c1ccc(-c2ccccn2)nc1.c1ccc(-c2ccccn2)nc1 [Ru(bpy)3, [Ru(bpy)3]Cl2, reference compound]
[1]
  Φ em (luminescence quantum yield): 8%
  λ em (emission maximum): 608 nm
  τ (fluorescence lifetime): 159 ns
  Φ Δ (1O2 quantum yield): 77%

## [Os(Bphen)2(bpy-(NH2)2)]2+(2PF6-) [complex 9]
[2]
  IC50: > 30 µM
[3]
  cellular uptake under hypoxic compared to normoxic conditions: notably reduced cellular uptake under hypoxic conditions
[4]
  impact of acetazolamide pre-incubation on cellular uptake: negligible

## [Os(Bphen)2(bpy-(NHCH2CH2NH2)2-L2)]2+(2PF6-).(L= N4-Succinoylsulfanilamide) [complex 12]
[5]
  log P (octanol/PBS partition coefficient): greater than 1
[2]
  IC50: > 100 µM
[1]
  Φ em (luminescence quantum yield): 0%
[6]
  solubility in water: good solubility in water
[3]
  cellular uptake under hypoxic compared to normoxic conditions: 1.3 times
[7]
  fraction localized within the cytoplasm: over 80%
[4]
  impact of acetazolamide pre-incubation on cellular uptake: notably reduced

## [Os(Bphen)2(bpy-(NHCH2CH2NH2)2-L)]2+(2PF6-).(L= N4-Succinoylsulfanilamide) [complex 11]
[5]
  log P (octanol/PBS partition coefficient): greater than 1
[2]
  IC50: > 100 µM
[1]
  Φ em (luminescence quantum yield): 0%
[6]
  solubility in water: good solubility in water
[4]
  impact of acetazolamide pre-incubation on cellular uptake: notably reduced

## [Ru(Bphen)2(bpy-(NH 2)2)]2+(2PF6-) [complex 3]
[2]
  IC50: > 100 µM
[4]
  impact of acetazolamide pre-incubation on cellular uptake: negligible

## [Ru(Bphen)2(bpy-(NH CH 2CH2NH2)2-L2)]2+(2 P F 6-).(L= N4-Succinoylsulfanilamide) [complex 6]
[5]
  log P (octanol/PBS partition coefficient): greater than 1
[2]
  IC50: > 100 µM
[1]
  Φ em (luminescence quantum yield): 2%
  λ em (emission maximum): 675 nm
  τ (fluorescence lifetime): 117 ns
  Φ Δ (1O2 quantum yield): 77%
[6]
  solubility in water: good solubility in water
[7]
  fraction localized within the cytoplasm: over 80%
[4]
  impact of acetazolamide pre-incubation on cellular uptake: notably reduced

## [Ru(Bphen)2(bpy-(NH CH 2CH2NH2)2-L)]2+(2PF6-).(L= N4-Succinoylsulfanilamide) [complex 5]
[2]
  IC50: > 100 µM
[1]
  Φ em (luminescence quantum yield): 2%
  λ em (emission maximum): 674 nm
  τ (fluorescence lifetime): 122 ns
  Φ Δ (1O2 quantum yield): 77%
[6]
  solubility in water: good solubility in water
[4]
  impact of acetazolamide pre-incubation on cellular uptake: notably reduced
